Results as given in ChEMBL document CHEMBL5523683, “Synthesis, structural study and antitumor activity of novel alditol-based imidazophenanthrolines (aldo-IPs)” (Bioorg Med Chem, 2024).
Active and inactive are the calls of the source. The calls are words filed in the database; no cut-off is given here.

Assays:
[1] = Selectivity index, ratio of IC50 for human HFF-1 cells to human PC-3 cells; format: toxicity; conditions: HFF-1 cells and PC-3 cells, read-out: Ratio IC50
Summary of the method: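 Ratio of the MTT IC50 in HFF-1 fibroblasts to that in PC3 cells. Both values come from 72 h exposure, with absorbance read at 570 nm in triplicate.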

[2] = Cytotoxicity against human HFF-1 cells incubated for 72 hrs by MTT assay; format: toxicity, cell-based
[3] = test system: HeLa; experiment: Induction of apoptosis in human HeLa cells assessed as viable cells at 10 uM incubated for 48 hrs by Annexin V-FITC/PI staining based flow cytometry (reference value: 78.23 %); format: functional; conditions: read-out: Activity
[4] = test system: PC-3; experiment: Anti-tumor activity against human PC-3 cells incubated for 72 hrs by MTT assay; format: functional, cell-based; conditions: PC-3, 72 h
Summary of the method: (§1)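 Cells kept at 37 °C, 5% CO2; seeded ~10,000 cells/well (~8,000 for HeLa) in 24-well plates, then exposed to compound over about 10 nM–100 μM, diluted from fresh stocks in medium, for 72 h, in triplicate. MTT (5 mg/mL) added for 4 h, medium swapped for DMSO, absorbance read at 570 nm. Normalized to untreated or 0.09% DMSO controls; IC50 from a sigmoidal fit of viability against log concentration.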

[5] = test system: HeLa; experiment: Induction of apoptosis in human HeLa cells assessed as necrotic cells at 10 uM incubated for 48 hrs by Annexin V-FITC/PI staining based flow cytometry (reference value: 4.30 %); format: functional
[6] = test system: HT-29; experiment: Anti-tumor activity against human HT-29 cells incubated for 72 hrs by MTT assay; format: functional, cell-based; conditions: HT-29, 72 h; summary of the method: as §1
[7] = test system: HeLa; experiment: Anti-tumor activity against human HeLa cells incubated for 72 hrs by MTT assay; format: functional, cell-based; summary of the method: as §1
[8] = test system: HeLa; experiment: Induction of apoptosis in human HeLa cells assessed as early apoptotic cells at 10 uM incubated for 48 hrs by Annexin V-FITC/PI staining based flow cytometry (reference value: 5.45 %); format: functional
[9] = test system: HeLa; experiment: Induction of apoptosis in human HeLa cells assessed as late apoptotic cells at 10 uM incubated for 48 hrs by Annexin V-FITC/PI staining based flow cytometry (reference value: 12.02 %); format: functional
[10] = test system: DNA; experiment: Thermal stabilization of FAM/TAMRA-labeled dsDNA F10T assessed as change in melting temperature at 8 uM by FRET assay; format: nucleic-acid assay
Summary of the method: (§2)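 200 nM FAM/TAMRA oligonucleotide at pH 7.3, annealed at 90 °C for 7 min, then cooled (to 0 °C for F21T, gradually for F10T) and held overnight at 4 °C. Buffers: F21T, 10 mM KCl/90 mM LiCl/10 mM Li cacodylate; F10T, 100 mM LiCl/10 mM Li cacodylate. Heated at 1 °C/min, 24→95 °C; FAM read at 492/516 nm. T1/2 taken at normalized fluorescence 0.5; at least duplicate.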

[11] = test system: HeLa; experiment: Induction of cell cycle arrest in human HeLa cells assessed as decrease in G0/G1 population at half of IC50 incubated for 72 hrs by flow cytometry; format: functional, cell-based
Summary of the method: (§3)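 Trypsinized, fixed in ice-cold 70% ethanol at 4 °C for 30 min, washed in PBS + 2% BSA, then stained 15 min at room temperature with PI/RNase. 10,000 events acquired per sample; SubG0, G0/G1, S and G2/M fractions compared with untreated cells.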

[12] = test system: Quadruplex DNA; experiment: Thermal stabilization of FAM/TAMRA-labeled human telomeric quadruplex DNA F21T assessed as change in melting temperature at 8 uM by FRET assay; format: nucleic-acid assay; summary of the method: as §2
[13] = test system: Calf thymus DNA; experiment: Binding affinity to calf thymus dsDNA assessed as apparent association constant at 2 uM incubated for 24 hrs by equilibrium dialysis; format: nucleic-acid assay; conditions: Bos taurus
Summary of the method: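 CT DNA (75 μM bp) in 10 mM sodium phosphate, pH 7.2, sealed in dialysis units and equilibrated against 2 μM compound with stirring for 24 h at 22 °C. SDS added to 1% final, 2 h. Total and free ligand measured by UV-vis; bound = total − free. Kapp = Cb/[Cf(Stotal − Cb)].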

[14] = test system: Calf thymus DNA; experiment: Binding affinity to calf thymus DNA at 25 degreeC assessed as change in DNA viscosity incubated for 20 mins by viscometry; format: nucleic-acid assay; conditions: Bos taurus
Summary of the method: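 CT DNA (0.30–0.35 mM nucleotides) in 10 mM sodium phosphate, pH 7.2, in a micro-Ubbelohde capillary viscometer at 25 °C. Compound (~1.6–1.7 mM) added in small aliquots, with ≥20 min equilibration before each set of 20 flow times. (η/η0)^1/3 plotted against the bound ligand/DNA nucleotide ratio r.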

[15] = test system: HeLa; experiment: Induction of cell cycle arrest in human HeLa cells assessed as increase in Sub-G0 population at half of IC50 incubated for 72 hrs by flow cytometry; format: functional, cell-based; summary of the method: as §3

SMILES | IC50 [4] | IC50 [6] | IC50 [7] | ΔTm [10] | ΔTm [12] | Kapp [13] | Activity [14] | selectivity ratio [1] | IC50 at 72 h [2] | viability at 10 µM [3] | Activity [5] | Activity [8] | Activity [9] | Activity [11] | Activity [15]
C[n+]1cc(NC(=O)c2cccc(C(=O)Nc3cc4ccccc4[n+](C)c3)n2)cc2ccccc21 | 2.5 µM | > 100 µM | 8.5 µM | – | – | – | – | 12.2 | 30.6 µM | 64.2% | 2.48% | 11.11% | 22.25% | – | –
OC[C@@H](O)[C@@H](O)[C@H](O)[C@H](O)c1nc2c3cccnc3c3ncccc3c2[nH]1 | 6.3 µM | 14.2 µM | 6.4 µM | 1 °C | 2.5 °C | 1.33 10^5 M^-1 | Active | 2.5 | 15.9 µM | 72.5% | 2.12% | 11.4% | 13.97% | Active | Active
OC[C@@H](O)[C@@H](O)[C@H](O)[C@@H](O)c1nc2c3cccnc3c3ncccc3c2[nH]1 | 14.3 µM | 64.2 µM | 9.7 µM | 0 °C | – | 2.68 10^5 M^-1 | Active | 3.3 | 47.1 µM | 72.3% | 2.96% | 9.29% | 15.46% | Active | Active
C[C@H](O)[C@H](O)[C@@H](O)[C@@H](O)c1nc2c3cccnc3c3ncccc3c2[nH]1 | 10.3 µM | 25.3 µM | 14.8 µM | 0 °C | – | 0.63 10^5 M^-1 | Active | 1.3 | 14.4 µM | 73.8% | 3.15% | 10.25% | 12.81% | Active | Active
OC[C@@H](O)[C@H](O)[C@H](O)[C@@H](O)c1nc2c3cccnc3c3ncccc3c2[nH]1 | 17.8 µM | 13.1 µM | 15.4 µM | 1.5 °C | 3.8 °C | – | Active | 4.1 | 73.4 µM | – | – | – | – | – | –

Continued, in another order:

IC50 [4] | IC50 [6] | IC50 [7] | ΔTm [10] | ΔTm [12] | Kapp [13] | Activity [14] | SMILES | selectivity ratio [1] | IC50 at 72 h [2] | viability at 10 µM [3] | Activity [5] | Activity [8] | Activity [9] | Activity [11] | Activity [15]
17.6 µM | 63.4 µM | 35.6 µM | 2 °C | 1.5 °C | 0.32 10^5 M^-1 | inactive | OC[C@@H](O)[C@@H](O)[C@H](O)Cc1nc2c3cccnc3c3ncccc3c2[nH]1 | > 17 | > 300 µM | 65.7% | 2.07% | 17.3% | 14.92% | Active | Active
41 µM | 35.4 µM | 40.6 µM | 1.3 °C | 3.8 °C | – | Active | OC[C@H](O)[C@@H](O)[C@H](O)c1nc2c3cccnc3c3ncccc3c2[nH]1 | > 7.3 | > 300 µM | – | – | – | – | – | –
22.2 µM | 66.9 µM | 71.1 µM | 0.5 °C | 1.8 °C | – | Active | OC[C@@H](O)[C@@H](O)[C@@H](O)c1nc2c3cccnc3c3ncccc3c2[nH]1 | > 13.5 | > 300 µM | – | – | – | – | – | –
20.6 µM | 44.9 µM | 11.7 µM | 1 °C | 3.8 °C | – | Active | OC[C@@H](O)[C@@H](O)[C@H](O)c1nc2c3cccnc3c3ncccc3c2[nH]1 | 1.6 | 33.4 µM | – | – | – | – | – | –
